From ChEMBL document CHEMBL1250448, “Inhibitor hijacking of Akt activation” (Nat Chem Biol, 2009)
Active and inactive are the calls of the source. The rule behind the calls is not given here.

Assays:
[1] = target: T1, RAC-alpha serine/threonine-protein kinase (Homo sapiens, UniProt P31749); assay: Induction of AKT1 Thr308 phosphorylation expressed in IGF1-stimulated HEK293 cells treated 20 mins before IGF1 stimulation by immunoblotting; type: cell-based
How it was run: (§1)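 HEK293 cells (not transfected), serum-starved overnight, then given inhibitor for 20 min before 50 ng/ml IGF-1 for a further 10 min. Cells detached in ice-cold Ca/Mg-free PBS with 0.04% EDTA and lysed in Tris pH 7.5 Triton buffer with protease/phosphatase inhibitors. Lysates cleared at 14000 g, protein equalised by Bradford, and pThr308, pSer473 and GSK3β pSer9 read by immunoblot with ECL.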

[2] = tested on: RAC-alpha serine/threonine-protein kinase (Homo sapiens), P31749 [M227G]; assay: Induction of myristoylated AKT1 M227G mutant Thr308 hyperphosphorylation expressed in HEK293 cells after 30 mins by immunoblotting; settings: HEK-293
[3] = tested on: HEK-293T; assay: Induction of myristoylated AKT3 M229G mutant Thr308 hyperphosphorylation expressed in HEK293T cells at 10 uM after 30 mins by immunoblotting; type: cell-based
[4] = target: RAC-alpha serine/threonine-protein kinase (Homo sapiens, UniProt P31749, M227G); assay: Inhibition of myristoylated AKT1 M227G mutant expressed in HEK293T cells by in vitro immunoprecipitation kinase assay; type: cell-based, HEK-293T
How it was run: (§2)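 Myristoylated HA-tagged Akt (wild-type or analog-sensitive isoforms) was transfected by Lipofectamine into HEK293T cells. Cells were lysed in Tris pH 7.5/NaCl/EDTA/EGTA/Triton buffer with protease and phosphatase inhibitors. Akt was immunoprecipitated overnight at 4°C on BSA-blocked anti-HA matrix, and the washed immunoprecipitate was used for the in vitro kinase assay. IC50 was determined from kinase activity.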

[5] = target: T1, RAC-alpha serine/threonine-protein kinase; assay: Induction of AKT1 Ser473 phosphorylation expressed in IGF1-stimulated HEK293 cells treated 20 mins before IGF1 stimulation by immunoblotting; type: cell-based; how it was run: as §1
[6] = tested on: HEK-293T; assay: Induction of nonmyristoylated AKT2 M225G and kinase dead D289A mutant Thr308 hyperphosphorylation expressed in HEK293T cells at 10 uM after 30 mins by immunoblotting; type: cell-based
[7] = tested on: HEK-293T; assay: Induction myristoylated AKT2 M225G mutant Thr308 hyperphosphorylation expressed in HEK293T cells at 10 uM after 30 mins by immunoblotting; type: cell-based
[8] = Inhibition of myristoylated AKT3 M229G mutant expressed in HEK293T cells by in vitro immunoprecipitation kinase assay; type: cell-based; settings: hek-293t
How it was run: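 Myristoylated HA-tagged Akt3 was expressed in HEK293T cells, which were lysed in Tris pH 7.5 buffer containing Triton X, protease and phosphatase inhibitors. Lysates were protein-normalised and immunoprecipitated overnight at 4°C on BSA-blocked anti-HA matrix. Kinase activity of the immunoprecipitate was measured in vitro across inhibitor concentrations to derive IC50.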

[9] = tested on: HEK-293T; assay: Induction myristoylated AKT2 M225G mutant Ser473 hyperphosphorylation expressed in HEK293T cells at 10 uM after 30 mins by immunoblotting; type: cell-based
[10] = tested on: RAC-alpha serine/threonine-protein kinase (Homo sapiens), P31749 [M227G]; assay: Inhibition of myristoylated AKT1 M227G mutant expressed in HEK293T cells assessed as reduction of GSK3-beta Ser9 phosphorylation after 30 mins by immunoblotting; type: cell-based; settings: HEK-293T
[11] = tested on: HEK-293T; assay: Induction of myristoylated AKT2 M225G and kinase dead D289A mutant Thr308 hyperphosphorylation expressed in HEK293T cells at 10 uM after 30 mins by immunoblotting; type: cell-based
[12] = Inhibition of myristoylated AKT2 M225G mutant expressed in HEK293T cells by in vitro immunoprecipitation kinase assay; type: cell-based; settings: hek-293t; how it was run: as §2
[13] = tested on: HEK-293T; assay: Induction of myristoylated AKT3 M229G mutant Ser473 hyperphosphorylation expressed in HEK293T cells at 10 uM after 30 mins by immunoblotting; type: cell-based
[14] = target: T1, RAC-alpha serine/threonine-protein kinase; assay: Inhibition of wild type AKT1 expressed in HEK293 cells assessed as reduction of IGF1-induced GSK3-beta Ser9 phosphorylation treated 20 mins before IGF1 stimulation by immunoblotting; type: cell-based
How it was run: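 Untransfected HEK293 cells carrying endogenous Akt were serum-starved overnight. They were treated with compound for 20 min, then stimulated with 50 ng/ml IGF-1 for 10 min. DMSO stocks were diluted 1:1000. Lysates in Tris pH 7.5/Triton buffer with phosphatase inhibitors were immunoblotted for GSK3β Ser9 and Akt Thr308/Ser473 phosphorylation, read by ECL.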

[15] = tested on: RAC-alpha serine/threonine-protein kinase (Homo sapiens), P31749 [M227G]; assay: Induction of myristoylated AKT1 M227G mutant Ser473 hyperphosphorylation expressed in HEK293 cells after 30 mins by immunoblotting; settings: HEK-293
[16] = target: T1, RAC-alpha serine/threonine-protein kinase; assay: Inhibition of myristoylated wild type AKT1 expressed in HEK293T cells by in vitro immunoprecipitation kinase assay; type: cell-based, HEK-293T
How it was run: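 Myristoylated HA-tagged wild-type or analog-sensitive Akt1/2/3 expressed in HEK293T cells, then immunoprecipitated on anti-HA matrix. The immunoprecipitate was used in an in vitro kinase assay with Tris pH 7.5 buffer containing 10 mM MgCl2, β-glycerophosphate, orthovanadate and 2 mM DTT. IC50 determined from inhibitor titration.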

T1 sequence (P31749 whole entry): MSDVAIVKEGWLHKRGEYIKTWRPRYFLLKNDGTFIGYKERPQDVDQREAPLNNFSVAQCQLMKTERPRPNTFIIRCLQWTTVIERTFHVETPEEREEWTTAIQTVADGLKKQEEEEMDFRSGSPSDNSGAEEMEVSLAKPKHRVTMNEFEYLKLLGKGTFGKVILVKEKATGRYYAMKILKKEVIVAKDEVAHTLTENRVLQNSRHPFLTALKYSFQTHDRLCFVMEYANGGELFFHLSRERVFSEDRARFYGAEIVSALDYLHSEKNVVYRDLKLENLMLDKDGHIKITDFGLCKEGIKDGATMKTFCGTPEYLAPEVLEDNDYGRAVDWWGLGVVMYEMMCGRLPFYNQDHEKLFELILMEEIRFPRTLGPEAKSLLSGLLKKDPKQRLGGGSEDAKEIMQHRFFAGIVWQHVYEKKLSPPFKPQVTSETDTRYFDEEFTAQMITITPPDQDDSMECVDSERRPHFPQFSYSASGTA
Chain of RAC-alpha serine/threonine-protein kinase (Homo sapiens), P31749 [M227G] (P31749 whole entry M227G): as the sequence (P31749 whole entry) above, with M227G counted along it
Chain of RAC-alpha serine/threonine-protein kinase (Homo sapiens, UniProt P31749, M227G) (P31749 whole entry M227G, canonical isoform): as the sequence (P31749 whole entry) above, with M227G counted along it

Activity [1]: inactive
Activity [2]: Dose-dependent effect
IC50 [4]: 28 nM
Activity [5]: inactive
IC50 [8]: 120 nM
inhibition [10]: Active
IC50 [12]: 240 nM
inhibition [14]: inactive
Activity [15]: Dose-dependent effect
IC50 [16]: > 10000 nM
SMILES: CC(C)(C)n1nc(Cc2cccc(I)c2)c2c(N)ncnc21
Activity [3]: Active
Activity [6]: Active
Activity [7]: Active
Activity [9]: Active
Activity [11]: Active
Activity [13]: Active
